From publication PMC7689895 (ACS Omega, 2020)
Values after ≈ are worked out from the molar mass of the structure shown.

Experiments:
Cytotoxicity test [1] = assay type: cell-based; conditions: African green monkey, uninfected Vero cells
Outline: (§1)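 Stocks of 50 mg/mL in DMSO, with antibiotic–antimycotic added, were diluted twofold in DMEM. Cells at 2 × 10⁵ cells/mL were grown 24 h at 37 °C under 5% CO₂ to confluence, then exposed 72 h. Morphology was scored daily by inverted microscopy. Viable cells were counted by 0.4% trypan blue exclusion after trypsinisation. CC50 halves OD492 of treated versus untreated uninfected cells. Triplicates.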

[2] = test system: herpes simplex virus type 1 (HSV-1); experiment: Plaque assay for antiviral activity, Vero cells; assay type: cell-based; conditions: for IC50: Human alphaherpesvirus 1, Vero; for mean % of reduction, herpes simplex virus type-1: nontoxic dose, viral titers 1 × 10^5, 1 × 10^6, 1 × 10^7
USP7 enzyme = USP7 enzyme (Homo sapiens, UniProt Q93009); experiment: USP7 Inhibitor Screening Assay Kit; assay type: biochemical; conditions: for inhibition at 0.1 µg/mL / inhibition at 1 µg/mL / inhibition at 10 µg/mL / inhibition at 100 µg/mL: read-out: inhibition percentage against USP7
Outline: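 Human recombinant USP7 from a commercial kit was stabilised with DTT and used at 0.4 ng/µL. Ub-AMC substrate was diluted 400-fold in 1× assay buffer, test compound or inhibitor buffer was added, and the enzyme started the reaction. After 30 min at room temperature with rotation, fluorescence was read at 360 nm excitation and 460 nm emission, minus blank.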

Vero = experiment: Cytotoxicity test; assay type: cell-based; conditions: Vero cell line
Outline: as §1

Hep-2 = experiment: Cytotoxicity test; assay type: cell-based; conditions: Hep-2 cell line
Outline: as §1

BGM = experiment: Cytotoxicity test; assay type: cell-based; conditions: for nontoxic dose: BGM cell line
Outline: as §1

FRHK-4 = experiment: Cytotoxicity test; assay type: cell-based; conditions: FRHK-4 cell line
Outline: as §1

Huh 7.5 = experiment: Cytotoxicity test; assay type: cell-based; conditions: Huh 7.5 cell line
Outline: as §1

[3] = test system: adenovirus type 7 (HAdV7); experiment: Plaque assay for antiviral activity, Hep-2 cells; assay type: cell-based; conditions: for mean % of reduction, adenovirus type 7: nontoxic dose, viral titers 1 × 10^5, 1 × 10^6, 1 × 10^7
Outline: (§2)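 Nontoxic dilutions were mixed 1:1 (100 µL each) with virus (10⁵–10⁷) for 0.5 h at 37 °C. Tenfold dilutions were plated on Hep-2 (HAdV7), FRHK-4 (HAV HM175) or BGM (CBV4), adsorbed 1 h at 37 °C under 5% CO₂, and overlaid with 2× DMEM plus 1% agarose. Plaques were fixed with formalin, stained with crystal violet and counted as pfu/mL. IC50 is the half-maximal plaque reduction; SI = CC50/IC50. Triplicates.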

coxsackievirus B4 (CBV4) = experiment: Plaque assay for antiviral activity, BGM cells; assay type: cell-based; conditions: for SI: CC50/IC50 ratio; for mean % of reduction, coxsackievirus B4: nontoxic dose, viral titers 1 × 10^5, 1 × 10^6, 1 × 10^7
Outline: as §2

[4] = test system: hepatitis A virus (HAV) HM175; experiment: Plaque assay for antiviral activity, FRHK-4 cells; assay type: cell-based; conditions: for mean % of reduction, hepatitis A virus HM175: nontoxic dose, viral titers 1 × 10^5, 1 × 10^6, 1 × 10^7
Outline: as §2

HCVcc genotype 4 = experiment: Antiviral bioassay against ED-43/SG-Feo; assay type: cell-based, hepatitis C virus genotype 4a; conditions: for mean % of reduction, HCVcc genotype 4: nontoxic dose, viral titers 1 × 10^5, 1 × 10^6, 1 × 10^7
Cytotoxicity test [5] = assay type: cell-based; conditions: human, uninfected Hep-2 cells
Outline: as §1

Cytotoxicity test [6] = assay type: cell-based; conditions: African green monkey, uninfected BGM cells
Outline: as §1

Cytotoxicity test [7] = assay type: cell-based; conditions: rhesus monkey, uninfected FRHK-4 cells
Outline: as §1

Cytotoxicity test [8] = assay type: cell-based; conditions: human, uninfected Huh 7.5 cells
Outline: as §1

USP7 enzyme, sequence (Q93009 whole entry): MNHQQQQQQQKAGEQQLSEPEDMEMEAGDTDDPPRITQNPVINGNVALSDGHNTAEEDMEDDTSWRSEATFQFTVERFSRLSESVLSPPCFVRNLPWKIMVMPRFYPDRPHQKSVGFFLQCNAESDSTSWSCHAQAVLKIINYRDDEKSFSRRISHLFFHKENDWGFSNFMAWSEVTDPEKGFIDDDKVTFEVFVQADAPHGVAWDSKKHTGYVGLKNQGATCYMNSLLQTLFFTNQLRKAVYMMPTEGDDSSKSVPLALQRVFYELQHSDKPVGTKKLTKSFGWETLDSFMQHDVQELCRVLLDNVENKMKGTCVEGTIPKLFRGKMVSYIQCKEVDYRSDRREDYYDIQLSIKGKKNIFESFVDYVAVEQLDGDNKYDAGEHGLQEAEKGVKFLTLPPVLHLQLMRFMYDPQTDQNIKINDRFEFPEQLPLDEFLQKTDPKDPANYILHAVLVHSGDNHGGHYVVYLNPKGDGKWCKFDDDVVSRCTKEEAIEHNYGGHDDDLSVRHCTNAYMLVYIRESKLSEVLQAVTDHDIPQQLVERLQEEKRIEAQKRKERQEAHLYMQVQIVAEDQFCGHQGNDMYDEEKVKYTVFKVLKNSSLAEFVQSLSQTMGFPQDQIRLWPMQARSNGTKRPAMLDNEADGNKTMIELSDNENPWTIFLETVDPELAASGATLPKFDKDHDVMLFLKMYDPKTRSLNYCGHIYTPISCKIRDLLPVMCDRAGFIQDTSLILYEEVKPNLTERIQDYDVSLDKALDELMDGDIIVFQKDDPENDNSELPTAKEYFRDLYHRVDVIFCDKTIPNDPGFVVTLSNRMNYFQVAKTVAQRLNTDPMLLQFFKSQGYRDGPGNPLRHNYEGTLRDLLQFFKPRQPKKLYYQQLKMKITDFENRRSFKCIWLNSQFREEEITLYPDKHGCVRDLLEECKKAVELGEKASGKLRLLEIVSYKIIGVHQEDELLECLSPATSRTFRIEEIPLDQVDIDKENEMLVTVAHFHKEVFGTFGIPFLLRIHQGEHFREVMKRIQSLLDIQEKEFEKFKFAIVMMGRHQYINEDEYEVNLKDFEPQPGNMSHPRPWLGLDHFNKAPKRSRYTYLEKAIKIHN

Row | SMILES | nontoxic dose (Vero) | nontoxic dose (Hep-2) | nontoxic dose (BGM) | nontoxic dose (FRHK-4) | nontoxic dose (Huh 7.5) | mean % of reduction, herpes simplex virus type-1 [2] | mean % of reduction, adenovirus type 7 [3] | mean % of reduction, hepatitis A virus HM175 [4] | mean % of reduction, HCVcc genotype 4 (HCVcc genotype 4) | mean % of reduction, coxsackievirus B4 (coxsackievirus B4 (CBV4)) | further results
1 | Nc1nc2c(ncn2COCCO)c(=O)[nH]1 [acyclovir, reference compound] |  |  |  |  |  |  |  |  |  |  | CC50 (Cytotoxicity test [1]): 2.8 µg/mL (≈ 12.4 µM); IC50 [2]: 0.7 µg/mL (≈ 3.11 µM); IC50 (USP7 enzyme): 11 µM; inhibition at 0.1 µg/mL (USP7 enzyme): 18.7%; inhibition at 1 µg/mL (USP7 enzyme): 35%; inhibition at 10 µg/mL (USP7 enzyme): 71.7%; inhibition at 100 µg/mL (USP7 enzyme): 84.5%
2 | O=c1c(-c2nc3ccccc3s2)cc2c(n1NS(=O)(=O)c1ccccc1)CCCC2 [compound 7a] | 110 µg/mL | 110 µg/mL | 110 µg/mL | 110 µg/mL | 100 µg/mL | 40.0% | 10.0% | 30.0% | 30.0% |  | CC50 (BGM; uninfected host cells, section Coxsackievirus B4): 260 µg/mL (≈ 594 µM); SI (coxsackievirus B4 (CBV4); Coxsackievirus B4): 2.95; IC50 (coxsackievirus B4 (CBV4); Coxsackievirus B4): 88 µg/mL (≈ 201 µM)
3 | O=c1c(-c2nc3ccccc3s2)cc2c(n1NS(=O)(=O)c1ccc(Cl)cc1)CCCC2 [compound 7b] | 130 µg/mL | 130 µg/mL | 130 µg/mL | 130 µg/mL | 130 µg/mL | - ^a |  |  |  |  | 
4 | N#Cc1cc(-c2nc3ccccc3s2)c(=O)n(NS(=O)(=O)c2ccccc2)c1N [compound 13a, N-(6-Amino-3-(benzo[d]thiazole-2-yl)-5-cyano-2-oxopyridine-1(2H)-yl)benzensulfonamide] | 110 µg/mL | 110 µg/mL | 100 µg/mL | 110 µg/mL | 100 µg/mL |  | 50% | 60% | 56.7% |  | CC50 (Cytotoxicity test [1]): 280 µg/mL (≈ 661 µM); CC50 (Cytotoxicity test [5]): 270 µg/mL (≈ 638 µM); CC50 (Cytotoxicity test [6]): 240 µg/mL (≈ 567 µM); CC50 (Cytotoxicity test [7]): 260 µg/mL (≈ 614 µM); CC50 (Cytotoxicity test [8]): 260 µg/mL (≈ 614 µM); SI ([2]; CC50/IC50 ratio, Herpes Simplex Virus): 3.73; IC50 [2]: 75 µg/mL (≈ 177 µM); SI ([3]; CC50/IC50 ratio, Adenovirus Type 7): 2.45; SI (coxsackievirus B4 (CBV4); Coxsackievirus B4): 2.86; SI ([4]; CC50/IC50 ratio, Hepatitis A Virus HM175): 2.89; IC50 ([4]; Hepatovirus A, FRhK-4): 90 µg/mL (≈ 213 µM); SI (HCVcc genotype 4; CC50/IC50 ratio, HCVcc Genotype 4): 3.09; IC50 (USP7 enzyme): 11.3 µM; inhibition at 0.1 µg/mL (USP7 enzyme): 11.8%; inhibition at 1 µg/mL (USP7 enzyme): 35.8%; inhibition at 10 µg/mL (USP7 enzyme): 54%; inhibition at 100 µg/mL (USP7 enzyme): 81.5%
5 | N#Cc1cc(-c2nc3ccccc3s2)c(=O)n(NS(=O)(=O)c2ccc(Cl)cc2)c1N [compound 13b, N-(6-Amino-3-(benzo[d]thiazole-2-yl)-5-cyano-2-oxopyridine-1(2H)-yl)-4-chlorobenzensulfonamide] | 100 µg/mL | 100 µg/mL | 100 µg/mL | 100 µg/mL | 100 µg/mL | 26.7% | 16.7% | 26.7% | 26.7% | 30.0% | 
6 | Cc1ccc(S(=O)(=O)Nn2c(N)c(C#N)cc(-c3nc4ccccc4s3)c2=O)cc1 [compound 13c, N-(6-Amino-3-(benzo[d]thiazole-2-yl)-5-cyano-2-oxopyridine-1(2H)-yl)-4-methylbenzensulfonamide] | 110 µg/mL | 110 µg/mL | 110 µg/mL | 110 µg/mL | 100 µg/mL | 10.0% | 3.3% | 6.7% | 10.0% | 10.0% | 
7 | CCOC(=O)c1cc(-c2nc3ccccc3s2)c(=O)n(NS(=O)(=O)c2ccc(C)cc2)c1N [compound 13f, Ethyl-2-amino-5-(benzo[d]thiazole-2-yl)-1-(4-methylphenylsulfonamido)-6-Oxo-1,6-dihydropyridine-3-carboxylate] | 140 µg/mL | 140 µg/mL | 130 µg/mL | 140 µg/mL | 140 µg/mL | 23.3% | 16.7% | 20.0% | 20.0% | 20.0% | 
